Measurements from different studies.
Lines come from different studies, so protocols differ.
GSK3B: Glycogen synthase kinase-3 beta (GSK3B, Homo sapiens, UniProt P49841)
MLNR: Motilin receptor (MLNR, Homo sapiens, UniProt O43193)
PTGS2: Prostaglandin G/H synthase 2 (PTGS2, Ovis aries, UniProt P79208)
AVPR1A: Vasopressin V1a receptor (AVPR1A, Homo sapiens, UniProt P37288)

SMILES | target | assay | system | conditions | inhibition
CC(=O)NCCc1ccc(O)c(-c2c(O)c(O)c3c(c2O)C(=O)c2c(cc(O)c(C(=O)O)c2C(=O)O)C3=O)c1 | GSK3B | enzyme activity, inhibitor, ADP detection |  | 100 µM | 75.3%
CS(=O)(=O)Nc1cccc(-c2csc(NC(=O)CSc3nc4nccnc4c(=O)n3CCc3ccccc3)n2)c1 | Phosphatidylinositol 4-kinase type 2-beta (PI4K2B, Homo sapiens, UniProt Q8TCG2) | enzyme activity, inhibitor |  | 10 µM | -5%
CN(C)C1CCN(CC#Cc2nn(C3CCCC3)c3nc(NCc4ccccc4)ncc23)C1 (centres unmarked) | MAP kinase-activated protein kinase 2 (MAPKAPK2, Homo sapiens, UniProt P49137) | enzyme activity, inhibitor, FRET |  | 0.1 µM | -2%
COC(=O)C1=C(C#N)NC(C)=C(C(=O)OC(C)C)C1c1cccc([N+](=O)[O-])c1 (centres unmarked) | GSK3B | enzyme activity, inhibitor, ADP detection |  | 100 µM | 25.3%
Ic1cccc2cnccc12 | Protein mono-ADP-ribosyltransferase TIPARP (TIPARP, Homo sapiens, UniProt Q7Z3E1) | enzyme activity, inhibitor |  | 10 µM | 2%
Oc1cccc(Nc2nc(-c3ccc(F)cc3F)cs2)c1 | MLNR | cell-free assay |  | 10 µM | 6.5%
C[C@@H]1O[C@@H](OC[C@H]2O[C@@H](Oc3c(-c4ccc(O)cc4)oc4cc(O)cc(O)c4c3=O)[C@H](O[C@@H]3O[C@H](CO)[C@@H](O)[C@H](O)[C@H]3O)[C@@H](O)[C@@H]2O)[C@H](O)[C@H](O)[C@H]1O | PTGS2 | enzyme activity, inhibitor, absorbance |  | 50 µM | 53.8%
CCN1CCN(Cc2ccc(NC(=O)c3ccc(C)c(/C=C/c4cnc5[nH]ccc5c4OC)c3)cc2C(F)(F)F)CC1 | Mitogen-activated protein kinase kinase kinase 5 (MAP3K5, Homo sapiens, UniProt Q99683) | target engagement in cells, inhibitor, chemoproteomics | A-375 | 50 nM | -33.8%
O=c1c(-c2ccc(O)cc2)coc2cc(O)ccc12 | GSK3B | enzyme activity, inhibitor, ADP detection |  | 100 µM | 59.2%
O=c1c(O[C@@H]2O[C@H](CO)[C@@H](O)[C@H](O)[C@H]2O)c(-c2ccc(O)cc2)oc2cc(O)cc(O)c12 | PTGS2 | enzyme activity, inhibitor, absorbance |  | 50 µM | 55.1%
CCc1cccc2c3c([nH]c12)C(CC)(CC(=O)O)OCC3 (centres unmarked) | GSK3B | enzyme activity, inhibitor, ADP detection |  | 100 µM | 40.8%
O=C1N=C(N2CCCCN2)S/C1=C\c1ccc(F)cc1O | AVPR1A | ligand displacement, radioligand |  | 10 µM | < 10%
O=C(c1ccc(Cl)cc1)N(Cc1ccccc1)C1CCCCC1 | AVPR1A | cell-free assay |  | 10 µM | 47.7%
O=c1c(O[C@@H]2O[C@H](CO)[C@@H](O)[C@H](O)[C@H]2O)c(-c2ccc(O)cc2)oc2cc(O[C@@H]3O[C@H](CO)[C@@H](O)[C@H](O)[C@H]3O)cc(O)c12 | PTGS2 | enzyme activity, inhibitor, absorbance |  | 50 µM | 54.8%
COc1cc(NC(C)=O)c(Cl)cc1C(=O)Nc1nccs1 | MLNR | cell-free assay |  | 10 µM | 21.6%
C[C@@H]1CN(c2c(F)c(N)c3c(=O)c(C(=O)O)cn(C4CC4)c3c2F)C[C@H](C)N1 | GSK3B | enzyme activity, inhibitor, ADP detection |  | 100 µM | 14%
C[C@@H]1O[C@@H](O[C@H]2[C@H](Oc3c(-c4ccc(O)cc4)oc4cc(O)cc(O)c4c3=O)O[C@H](CO[C@@H]3O[C@H](CO)[C@@H](O)[C@H](O)[C@H]3O)[C@@H](O)[C@@H]2O)[C@H](O)[C@H](O)[C@H]1O | PTGS2 | enzyme activity, inhibitor, absorbance |  | 50 µM | 57.7%
CCN(c1cc(C#CCN2CCOCC2)cc(C(=O)NCc2c(C)cc(C)[nH]c2=O)c1C)[C@H]1CC[C@H](N(C)CCOC)CC1 | Protein arginine N-methyltransferase 8 (PRMT8, Homo sapiens, UniProt Q9NR22) | enzyme activity, inhibitor |  | 1 µM | 9%
O=C1OC(CN2CCOCC2)CN1/N=C/c1ccc([N+](=O)[O-])o1 (centres unmarked) | GSK3B | enzyme activity, inhibitor, ADP detection |  | 100 µM | 20.2%
CN1CC(Oc2cnc(C#N)cc2-c2ccn3nc(NC(=O)C4CC4)cc3c2)C1 | [Pyruvate dehydrogenase (acetyl-transferring)] kinase isozyme 2, mitochondrial (PDK2, Homo sapiens, UniProt Q15119) | enzyme activity, inhibitor |  | 1 µM | 17%
